Drawing on ChEMBL document CHEMBL1126625, “7-Azetidinylquinolones as antibacterial agents. Synthesis and structure-activity relationships” (J Med Chem, 1993), this text covers MIC, ED50 and AUC for seven compounds.

The test system of one data set is Proteus vulgaris. The data set can be described thus: Minimum inhibitory concentration (MIC) preventing growth of Proteus vulgaris. It counts as functional.
The next data set relates to Bacillus subtilis. The data set can be described thus: Minimum inhibitory concentration (MIC) preventing growth of Bacillus subtilis. It is filed as functional.
Data set [1] relates to Staphylococcus aureus. The data set is described as follows: Minimum inhibitory concentration (MIC) preventing growth of […]. It counts as functional.
For a further data set, the system named is Enterobacter cloacae. The data set can be described thus: Minimum inhibitory concentration (MIC)preventing growth of Enterobacter cloacae. It counts as functional.
Another data set has as its system Enterococcus faecalis. The data set can be described thus: Minimum inhibitory concentration (MIC) preventing growth of Streptococcus faecalis ATCC 10541. It counts as functional.
The test system of another data set is Klebsiella pneumoniae. The data set is described as follows: Minimum inhibitory concentration (MIC)preventing growth of Klebsiella pneumoniae. It is filed as functional.
The test system of data set [2] is Staphylococcus aureus. The data set can be described thus: Efficacy on systemic infections after oral administration in mice was determined against […] HS-93. It is filed as functional. In short, it runs like this:
(§1)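 Mouse protection test using 4 groups of 10 mice. Mice were infected intraperitoneally with a bacterial suspension slightly above LD100. A single oral dose was given immediately after infection, with four doses, one per group, chosen from in vitro activity. Survival was scored after one week, and ED50 (total mg/kg protecting 50% of mice) was interpolated from group survival rates.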

In the next data set the test system is Morganella morganii. The data set is described as follows: Minimum inhibitory concentration (MIC) preventing growth of Morganella morganii. It is filed as functional.
The subject of data set [3] is Staphylococcus epidermidis. The data set can be described thus: Minimum inhibitory concentration (MIC) preventing growth of Staphylococcus epidermidis. It counts as functional.
The test system of a further data set is Mus musculus. The data set can be described thus: Blood level after oral administration in mice (50 mg/kg) was determined by bioassay procedure and represent total activity present in the serum. It is filed as ADME, organism-based. The conditions noted are these: in vivo. In short, it runs like this: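 Single oral dose of 50 mg/kg to mice. Blood taken from groups of six mice at 0.5, 1, 2 and 4 h after dosing. Serum levels measured by disk agar diffusion bioassay with Bacillus subtilis ATCC 6633 on Seed Agar, plates incubated 18 h at 37 °C, giving total activity in serum. AUC 0-4 h expressed as μg/mL […].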

Data set [4] has as its system Pseudomonas aeruginosa. The data set can be described thus: Minimum inhibitory concentration (MIC)preventing growth of Pseudomonas aeruginosa. It counts as functional.
Data set [5] relates to Escherichia coli. The data set can be described thus: Efficacy on systemic infections after oral administration in mice was determined against Escherichia coli HM-42. It is filed as functional. In short, it runs like this:
as §1

Data set [6] relates to Pseudomonas aeruginosa. The data set is described as follows: Efficacy on systemic infections after oral administration in mice was determined against Pseudomonas aeruginosa HS-116. It is filed as functional. In short, it runs like this: as §1
The subject of the next data set is Bacillus cereus. The data set can be described thus: Minimum inhibitory concentration (MIC) preventing growth of Bacillus cereus. It counts as functional.
In data set [7] the test system is Escherichia coli. The data set is described as follows: Minimum inhibitory concentration (MIC)preventing growth of Escherichia coli. It is filed as functional.

In brackets after ≈: the same amount, converted by molar mass.

In the case of `CNC1CN(c2c(F)cc3c(=O)c(C(=O)O)cn(C4CC4)c3c2Cl)C1`, the MIC was 0.015 µg/mL (≈ 0.041 µM) in the data set with Proteus vulgaris; 0.015 µg/mL (≈ 0.041 µM) with Bacillus subtilis; 0.06 µg/mL (≈ 0.164 µM) against Staphylococcus aureus [1]; 0.015 µg/mL (≈ 0.041 µM) in the data set with Enterobacter cloacae; 0.25 µg/mL (≈ 0.683 µM) against Enterococcus faecalis; 0.12 µg/mL (≈ 0.328 µM) in the data set on Klebsiella pneumoniae. Moreover, the MIC in the data set on Morganella morganii was determined as 0.015 µg/mL (≈ 0.041 µM); in data set [3], 0.06 µg/mL (≈ 0.164 µM); against Pseudomonas aeruginosa [4], 0.25 µg/mL (≈ 0.683 µM); with Bacillus cereus, 0.12 µg/mL (≈ 0.328 µM); against Escherichia coli [7] it was 0.015 µg/mL (≈ 0.041 µM). Further, the median effective dose (ED50) came out at 15.2 mg/kg in the data set on Staphylococcus aureus [2], 2 mg/kg with Escherichia coli [5] and 39 mg/kg in the data set on Pseudomonas aeruginosa [6]. In the data set on Mus musculus, this compound came in with an AUC of 4000 ng·h/mL.
With `CC1(N)CN(c2nc3c(cc2F)c(=O)c(C(=O)O)cn3C2CC2)C1`, the MIC in the data set with Proteus vulgaris was found to be 0.12 µg/mL (≈ 0.361 µM); against Bacillus subtilis it was 0.03 µg/mL (≈ 0.0903 µM); against Staphylococcus aureus [1] it was 0.25 µg/mL (≈ 0.752 µM); in the data set with Enterobacter cloacae, 0.03 µg/mL (≈ 0.0903 µM); against Enterococcus faecalis, 0.25 µg/mL (≈ 0.752 µM); against Klebsiella pneumoniae, 0.03 µg/mL (≈ 0.0903 µM). For the same compound, the minimal inhibitory concentration (MIC) in the data set with Morganella morganii is 0.06 µg/mL (≈ 0.181 µM); in [3], 0.12 µg/mL (≈ 0.361 µM); with Pseudomonas aeruginosa [4] it was 0.5 µg/mL (≈ 1.5 µM); with Bacillus cereus it was 0.12 µg/mL (≈ 0.361 µM); in the data set with Escherichia coli [7], 0.03 µg/mL (≈ 0.0903 µM). The values for the ED50 in the data set with Staphylococcus aureus [2], with Escherichia coli [5] and in the data set with Pseudomonas aeruginosa [6] were 10.7 mg/kg, 2.8 mg/kg and 52 mg/kg, respectively. This compound gave an AUC with Mus musculus of 31700 ng·h/mL.
`CC1(N)CN(c2nc3c(cc2F)c(=O)c(C(=O)O)cn3-c2ccc(F)cc2F)C1`: the MIC against Proteus vulgaris amounted to 0.5 µg/mL (≈ 1.24 µM); in the data set on Bacillus subtilis it was 0.06 µg/mL (≈ 0.148 µM); against Staphylococcus aureus [1], 0.12 µg/mL (≈ 0.297 µM); against Enterobacter cloacae it was 0.12 µg/mL (≈ 0.297 µM); in the data set with Enterococcus faecalis, 0.5 µg/mL (≈ 1.24 µM); in the data set with Klebsiella pneumoniae, 0.06 µg/mL (≈ 0.148 µM). Moreover, the MIC in the data set with Morganella morganii is 0.25 µg/mL (≈ 0.618 µM); in [3] it was 0.12 µg/mL (≈ 0.297 µM); against Pseudomonas aeruginosa [4], 1 µg/mL (≈ 2.47 µM); against Bacillus cereus, 0.12 µg/mL (≈ 0.297 µM); in the data set on Escherichia coli [7] it was 0.12 µg/mL (≈ 0.297 µM). Also, the ED50 with Staphylococcus aureus [2] worked out at 6.7 mg/kg; in the data set with Escherichia coli [5] it was 3.1 mg/kg; with Pseudomonas aeruginosa [6], 108 mg/kg. The compound also returned an exposure (AUC) in the data set on Mus musculus of 46400 ng·h/mL.
Turning to `NC1CN(c2c(F)cc3c(=O)c(C(=O)O)cn(C4CC4)c3c2Cl)C1`, the MIC turned out to be 0.015 µg/mL (≈ 0.0426 µM) with Proteus vulgaris; 0.06 µg/mL (≈ 0.171 µM) against Bacillus subtilis; 0.12 µg/mL (≈ 0.341 µM) in the data set with Staphylococcus aureus [1]; 0.015 µg/mL (≈ 0.0426 µM) in the data set with Enterobacter cloacae; 0.12 µg/mL (≈ 0.341 µM) with Enterococcus faecalis; 0.06 µg/mL (≈ 0.171 µM) with Klebsiella pneumoniae. Further, the MIC against Morganella morganii was determined as 0.015 µg/mL (≈ 0.0426 µM); in data set [3], 0.12 µg/mL (≈ 0.341 µM); against Pseudomonas aeruginosa [4], 0.25 µg/mL (≈ 0.711 µM); with Bacillus cereus, 0.12 µg/mL (≈ 0.341 µM); against Escherichia coli [7], 0.015 µg/mL (≈ 0.0426 µM). Besides, the ED50 with Staphylococcus aureus [2] amounted to 7.2 mg/kg; in the data set with Escherichia coli [5], 1.1 mg/kg; with Pseudomonas aeruginosa [6], 34 mg/kg. Besides, the AUC in the data set with Mus musculus came to 8500 ng·h/mL.
With `O=C(O)c1cn(C2CC2)c2cc(N3CCNCC3)c(F)cc2c1=O` [CIPROFLOXACIN], the MIC came out at 0.06 µg/mL (≈ 0.181 µM) in the data set on Proteus vulgaris; 0.06 µg/mL (≈ 0.181 µM) in the data set with Bacillus subtilis; 0.25 µg/mL (≈ 0.754 µM) in the data set on Staphylococcus aureus [1]; 0.5 µg/mL (≈ 1.51 µM) in the data set with Enterococcus faecalis; 0.03 µg/mL (≈ 0.0905 µM) in the data set with Klebsiella pneumoniae; 0.06 µg/mL (≈ 0.181 µM) in the data set on Morganella morganii. Moreover, the MIC in data set [3] was 0.5 µg/mL (≈ 1.51 µM); in the data set on Pseudomonas aeruginosa [4], 0.12 µg/mL (≈ 0.362 µM); in the data set on Bacillus cereus it was 0.25 µg/mL (≈ 0.754 µM). The 50% effective dose (ED50) came out at 45.1 mg/kg in the data set with Staphylococcus aureus [2], 3 mg/kg with Escherichia coli [5] and 70.3 mg/kg with Pseudomonas aeruginosa [6]. The compound also came in with an AUC in the data set with Mus musculus of 2300 ng·h/mL.
On to `CC1(N)CN(c2c(F)cc3c(=O)c(C(=O)O)cn(C4CC4)c3c2Cl)C1`, for which the minimal inhibitory concentration (MIC) against Proteus vulgaris worked out at 0.12 µg/mL (≈ 0.328 µM); in the data set on Bacillus subtilis, 0.06 µg/mL (≈ 0.164 µM); in the data set with Staphylococcus aureus [1], 0.06 µg/mL (≈ 0.164 µM); in the data set on Enterobacter cloacae it was 0.03 µg/mL (≈ 0.082 µM); against Enterococcus faecalis it was 0.25 µg/mL (≈ 0.683 µM); in the data set with Klebsiella pneumoniae, 0.03 µg/mL (≈ 0.082 µM). Further, the MIC in the data set with Morganella morganii stood at 0.03 µg/mL (≈ 0.082 µM); in data set [3], 0.06 µg/mL (≈ 0.164 µM); in the data set with Pseudomonas aeruginosa [4], 0.25 µg/mL (≈ 0.683 µM); in the data set with Bacillus cereus it was 0.06 µg/mL (≈ 0.164 µM); against Escherichia coli [7], 0.03 µg/mL (≈ 0.082 µM). The ED50 came out at 4.1 mg/kg in the data set with Staphylococcus aureus [2], 2 mg/kg in the data set with Escherichia coli [5] and 59.8 mg/kg with Pseudomonas aeruginosa [6]. The compound also registered an AUC with Mus musculus of 2800 ng·h/mL.
In the case of `CNC1(C)CN(c2nc3c(cc2F)c(=O)c(C(=O)O)cn3C2CC2)C1`, the MIC stood at 0.25 µg/mL (≈ 0.722 µM) against Proteus vulgaris; 0.03 µg/mL (≈ 0.0866 µM) with Bacillus subtilis; 0.25 µg/mL (≈ 0.722 µM) against Staphylococcus aureus [1]; 0.06 µg/mL (≈ 0.173 µM) against Enterobacter cloacae; 1 µg/mL (≈ 2.89 µM) with Enterococcus faecalis; 0.03 µg/mL (≈ 0.0866 µM) in the data set with Klebsiella pneumoniae. For the same compound, the MIC was found to be 0.06 µg/mL (≈ 0.173 µM) against Morganella morganii; 0.25 µg/mL (≈ 0.722 µM) in data set [3]; 1 µg/mL (≈ 2.89 µM) against Pseudomonas aeruginosa [4]; 0.12 µg/mL (≈ 0.346 µM) in the data set on Bacillus cereus; 0.03 µg/mL (≈ 0.0866 µM) against Escherichia coli [7]. Also, the values for the ED50 in the data set on Staphylococcus aureus [2], in the data set on Escherichia coli [5] and in the data set on Pseudomonas aeruginosa [6] were 9.6 mg/kg, 3 mg/kg and 102 mg/kg, respectively. The compound also returned an AUC in the data set on Mus musculus of 22900 ng·h/mL.
